In ChEMBL document CHEMBL2331363, “Synthesis of a 2,4,6-trisubstituted 5-cyano-pyrimidine library and evaluation of its immunosuppressive activity in a Mixed Lymphocyte Reaction assay” (Bioorg Med Chem, 2013):

Experiments:
[1] = biological target: T1, Inhibitor of nuclear factor kappa-B kinase subunit beta (Homo sapiens) (UniProt O14920); assay: Binding affinity to IKKbeta (unknown origin) at 10 uM relative to control
T1 sequence (whole entry): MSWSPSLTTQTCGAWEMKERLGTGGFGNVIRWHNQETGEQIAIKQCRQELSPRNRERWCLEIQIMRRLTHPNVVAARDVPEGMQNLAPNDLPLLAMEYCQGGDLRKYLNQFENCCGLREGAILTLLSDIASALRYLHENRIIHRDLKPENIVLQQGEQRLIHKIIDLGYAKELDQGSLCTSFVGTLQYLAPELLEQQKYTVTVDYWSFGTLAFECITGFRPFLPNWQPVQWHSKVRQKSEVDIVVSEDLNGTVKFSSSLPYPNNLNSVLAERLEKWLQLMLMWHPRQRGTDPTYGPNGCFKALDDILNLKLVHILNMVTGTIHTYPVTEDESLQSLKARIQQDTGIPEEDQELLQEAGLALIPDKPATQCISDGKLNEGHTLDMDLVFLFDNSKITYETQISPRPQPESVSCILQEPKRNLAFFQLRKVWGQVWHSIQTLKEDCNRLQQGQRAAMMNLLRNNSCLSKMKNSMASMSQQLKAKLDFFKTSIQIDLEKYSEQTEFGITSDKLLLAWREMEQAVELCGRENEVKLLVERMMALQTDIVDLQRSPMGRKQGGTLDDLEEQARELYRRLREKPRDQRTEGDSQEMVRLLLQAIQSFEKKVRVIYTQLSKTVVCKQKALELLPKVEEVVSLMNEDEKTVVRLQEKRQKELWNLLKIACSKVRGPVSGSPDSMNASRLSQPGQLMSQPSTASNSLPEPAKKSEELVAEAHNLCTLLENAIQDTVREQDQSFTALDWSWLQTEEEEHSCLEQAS

[2] = Cytotoxicity against human Jurkat T cells after 48 hrs by WST1 assay; assay type: cell-based
Summary of the method: (§1)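 Jurkat T cells were seeded at 5.10⁴ cells per well and exposed to serial compound dilutions for 48 h at 37 °C and 5% CO₂. Part of the medium was removed, WST-1 tetrazolium salt was added, and cells were incubated further. Absorbance was read at 450 nm. Results are % cytotoxicity at each concentration, with CC₅₀ calculated.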

[3] = Immunosuppressive activity in human RPMI1788 cells cocultured with human PBMC assessed as inhibition of [3H]thymidine incorporation incubated for 6 days prior to [3H]thymidine addition measured after 18 hrs by liquid scintillation counting; assay type: functional, cell-based; details: RPMI-1788
Summary of the method: (§2)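 Effector PBMCs from heparinized healthy-donor blood were isolated over Lymphoprep and held at 1.2 × 10⁶ cells/mL in RPMI-1640 with 10% heat-inactivated FCS. Mitomycin-treated stimulator cells were at 0.45 × 10⁶ cells/mL. Cells were mixed with diluted compound and cultured at 37 °C, 5% CO₂. (methyl-³H)thymidine was added for the final 18 h, and filter-harvested cpm were counted by scintillation. Compounds were screened at one concentration, then dose-response IC₅₀ was determined. Values are means of two independent experiments.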

[4] = biological target: Serine/threonine-protein kinase mTOR (Homo sapiens) (UniProt P42345); assay: Inhibition of mTOR (unknown origin) at 10 uM
[5] = biological target: T2, Inhibitor of nuclear factor kappa-B kinase subunit alpha (Homo sapiens) (UniProt O15111); assay: Binding affinity to IKKalpha (unknown origin) at 10 uM relative to control
T2 sequence (whole entry): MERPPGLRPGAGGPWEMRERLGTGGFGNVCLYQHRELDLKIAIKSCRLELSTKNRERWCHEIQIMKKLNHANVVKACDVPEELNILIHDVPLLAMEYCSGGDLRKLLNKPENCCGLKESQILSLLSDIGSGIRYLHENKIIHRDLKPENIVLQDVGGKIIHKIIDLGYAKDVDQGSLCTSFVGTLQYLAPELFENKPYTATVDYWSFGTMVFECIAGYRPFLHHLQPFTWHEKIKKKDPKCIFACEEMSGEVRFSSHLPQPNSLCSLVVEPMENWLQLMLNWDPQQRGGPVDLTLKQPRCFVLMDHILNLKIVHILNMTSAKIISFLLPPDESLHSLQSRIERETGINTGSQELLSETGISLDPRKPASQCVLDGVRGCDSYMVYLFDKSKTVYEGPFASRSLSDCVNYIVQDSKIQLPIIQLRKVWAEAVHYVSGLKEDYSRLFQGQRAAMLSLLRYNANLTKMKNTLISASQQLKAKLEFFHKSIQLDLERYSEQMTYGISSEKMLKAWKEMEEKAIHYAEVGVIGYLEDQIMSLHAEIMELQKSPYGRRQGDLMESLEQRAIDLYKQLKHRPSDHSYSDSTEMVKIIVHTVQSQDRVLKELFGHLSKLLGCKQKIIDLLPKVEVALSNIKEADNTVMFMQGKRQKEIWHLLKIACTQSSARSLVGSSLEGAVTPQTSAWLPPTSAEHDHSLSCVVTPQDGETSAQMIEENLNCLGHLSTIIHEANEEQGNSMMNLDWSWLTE

[6] = biological target: T3, Receptor-interacting serine/threonine-protein kinase 4 (Homo sapiens) (UniProt P57078); assay: Binding affinity to RIPK4 (unknown origin) at 10 uM relative to control
T3 sequence (whole entry): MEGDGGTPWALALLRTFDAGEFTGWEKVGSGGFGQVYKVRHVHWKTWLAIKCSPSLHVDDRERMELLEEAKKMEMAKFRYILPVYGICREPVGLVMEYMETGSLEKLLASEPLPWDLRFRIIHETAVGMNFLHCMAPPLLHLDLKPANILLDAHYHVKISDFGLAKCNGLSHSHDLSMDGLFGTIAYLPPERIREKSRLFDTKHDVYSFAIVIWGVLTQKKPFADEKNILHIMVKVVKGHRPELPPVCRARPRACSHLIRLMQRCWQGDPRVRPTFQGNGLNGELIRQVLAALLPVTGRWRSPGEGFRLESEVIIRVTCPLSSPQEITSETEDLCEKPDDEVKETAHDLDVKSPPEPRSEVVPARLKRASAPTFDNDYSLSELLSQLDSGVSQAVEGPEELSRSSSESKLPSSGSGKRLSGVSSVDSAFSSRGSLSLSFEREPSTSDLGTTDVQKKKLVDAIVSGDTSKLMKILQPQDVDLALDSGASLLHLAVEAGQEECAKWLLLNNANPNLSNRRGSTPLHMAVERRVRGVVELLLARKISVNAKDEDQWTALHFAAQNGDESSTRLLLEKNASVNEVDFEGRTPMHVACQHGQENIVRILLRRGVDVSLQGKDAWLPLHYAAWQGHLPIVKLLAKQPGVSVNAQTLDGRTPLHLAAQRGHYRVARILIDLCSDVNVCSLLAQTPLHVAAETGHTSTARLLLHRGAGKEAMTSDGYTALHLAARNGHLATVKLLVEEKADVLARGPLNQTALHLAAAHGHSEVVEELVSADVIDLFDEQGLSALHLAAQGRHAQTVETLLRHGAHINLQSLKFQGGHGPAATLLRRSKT

[7] = Growth inhibition of human Jurkat T cells at 10 uM after 48 hrs by WST1 assay; assay type: cell-based; summary of the method: as §1
[8] = biological target: Serine/threonine-protein kinase 10 (Homo sapiens) (UniProt O94804); assay: Binding affinity to LOK (unknown origin) at 10 uM relative to control
[9] = biological target: Ribosomal protein S6 kinase alpha-6 (Homo sapiens) (UniProt Q9UK32); assay: Binding affinity to RSK4 (unknown origin) at 10 uM relative to control
[10] = biological target: Tyrosine-protein kinase JAK1 (Homo sapiens) (UniProt P23458); assay: Binding affinity to JAK1 (unknown origin) at 10 uM relative to control
[11] = biological target: Serine/threonine-protein kinase B-raf (Homo sapiens) (UniProt P15056); assay: Binding affinity to BRAF (unknown origin) at 10 uM relative to control
[12] = Immunosuppressive activity in human RPMI1788 cells cocultured with human PBMC assessed as inhibition of [3H]thymidine incorporation at 10 uM incubated for 6 days prior to [3H]thymidine addition measured after 18 hrs by liquid scintillation counting; assay type: functional; details: RPMI-1788; summary of the method: as §2
[13] = test system: Serine/threonine-protein kinase B-raf (Homo sapiens), P15056 [V600E]; assay: Binding affinity to BRAF V600E mutant (unknown origin) at 10 uM relative to control
Sequence of Serine/threonine-protein kinase B-raf (Homo sapiens), P15056 [V600E] (P15056 whole entry V600E): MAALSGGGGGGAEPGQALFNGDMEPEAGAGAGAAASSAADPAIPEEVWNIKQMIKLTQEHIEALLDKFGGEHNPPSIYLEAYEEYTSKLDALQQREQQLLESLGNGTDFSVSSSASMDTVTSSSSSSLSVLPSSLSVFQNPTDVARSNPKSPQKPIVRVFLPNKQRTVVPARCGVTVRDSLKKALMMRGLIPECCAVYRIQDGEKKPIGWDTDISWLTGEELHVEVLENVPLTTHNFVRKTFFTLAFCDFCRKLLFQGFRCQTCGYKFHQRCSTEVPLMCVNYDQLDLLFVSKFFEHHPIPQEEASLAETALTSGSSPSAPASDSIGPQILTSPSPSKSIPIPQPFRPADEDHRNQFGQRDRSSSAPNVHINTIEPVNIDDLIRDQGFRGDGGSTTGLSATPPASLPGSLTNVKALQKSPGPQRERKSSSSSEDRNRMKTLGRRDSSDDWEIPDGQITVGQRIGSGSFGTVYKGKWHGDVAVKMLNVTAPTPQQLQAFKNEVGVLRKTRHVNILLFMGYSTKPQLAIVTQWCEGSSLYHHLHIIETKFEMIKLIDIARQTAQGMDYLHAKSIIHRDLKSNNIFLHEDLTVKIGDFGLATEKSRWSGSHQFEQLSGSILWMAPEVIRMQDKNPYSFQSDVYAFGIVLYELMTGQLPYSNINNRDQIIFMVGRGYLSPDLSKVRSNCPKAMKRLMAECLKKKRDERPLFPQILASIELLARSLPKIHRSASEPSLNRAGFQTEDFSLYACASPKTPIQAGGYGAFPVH

Sequence of Serine/threonine-protein kinase B-raf (Homo sapiens) (P15056 whole entry): as the sequence (P15056 whole entry V600E) above, with E600V counted along it
Sequence of Ribosomal protein S6 kinase alpha-6 (Homo sapiens) (Q9UK32 whole entry): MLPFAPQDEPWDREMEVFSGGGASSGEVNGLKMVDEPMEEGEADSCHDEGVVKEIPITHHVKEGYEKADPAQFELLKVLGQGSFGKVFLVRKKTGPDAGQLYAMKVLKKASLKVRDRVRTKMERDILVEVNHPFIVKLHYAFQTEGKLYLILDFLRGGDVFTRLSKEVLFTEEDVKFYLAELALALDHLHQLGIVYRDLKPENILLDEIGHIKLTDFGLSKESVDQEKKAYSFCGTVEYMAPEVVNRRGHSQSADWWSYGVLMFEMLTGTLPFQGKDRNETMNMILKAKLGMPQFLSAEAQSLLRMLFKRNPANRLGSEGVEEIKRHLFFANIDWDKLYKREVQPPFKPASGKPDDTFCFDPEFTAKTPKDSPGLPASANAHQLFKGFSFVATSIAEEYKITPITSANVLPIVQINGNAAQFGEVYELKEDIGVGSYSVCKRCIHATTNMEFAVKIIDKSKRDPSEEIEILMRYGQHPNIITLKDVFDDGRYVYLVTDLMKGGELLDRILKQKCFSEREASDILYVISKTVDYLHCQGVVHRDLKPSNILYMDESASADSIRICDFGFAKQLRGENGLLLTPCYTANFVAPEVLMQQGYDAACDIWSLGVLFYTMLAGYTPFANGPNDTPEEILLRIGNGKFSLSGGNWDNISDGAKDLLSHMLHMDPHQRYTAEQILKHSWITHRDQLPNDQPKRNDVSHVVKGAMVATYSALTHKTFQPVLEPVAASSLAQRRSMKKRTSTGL
Sequence of Tyrosine-protein kinase JAK1 (Homo sapiens) (P23458 whole entry): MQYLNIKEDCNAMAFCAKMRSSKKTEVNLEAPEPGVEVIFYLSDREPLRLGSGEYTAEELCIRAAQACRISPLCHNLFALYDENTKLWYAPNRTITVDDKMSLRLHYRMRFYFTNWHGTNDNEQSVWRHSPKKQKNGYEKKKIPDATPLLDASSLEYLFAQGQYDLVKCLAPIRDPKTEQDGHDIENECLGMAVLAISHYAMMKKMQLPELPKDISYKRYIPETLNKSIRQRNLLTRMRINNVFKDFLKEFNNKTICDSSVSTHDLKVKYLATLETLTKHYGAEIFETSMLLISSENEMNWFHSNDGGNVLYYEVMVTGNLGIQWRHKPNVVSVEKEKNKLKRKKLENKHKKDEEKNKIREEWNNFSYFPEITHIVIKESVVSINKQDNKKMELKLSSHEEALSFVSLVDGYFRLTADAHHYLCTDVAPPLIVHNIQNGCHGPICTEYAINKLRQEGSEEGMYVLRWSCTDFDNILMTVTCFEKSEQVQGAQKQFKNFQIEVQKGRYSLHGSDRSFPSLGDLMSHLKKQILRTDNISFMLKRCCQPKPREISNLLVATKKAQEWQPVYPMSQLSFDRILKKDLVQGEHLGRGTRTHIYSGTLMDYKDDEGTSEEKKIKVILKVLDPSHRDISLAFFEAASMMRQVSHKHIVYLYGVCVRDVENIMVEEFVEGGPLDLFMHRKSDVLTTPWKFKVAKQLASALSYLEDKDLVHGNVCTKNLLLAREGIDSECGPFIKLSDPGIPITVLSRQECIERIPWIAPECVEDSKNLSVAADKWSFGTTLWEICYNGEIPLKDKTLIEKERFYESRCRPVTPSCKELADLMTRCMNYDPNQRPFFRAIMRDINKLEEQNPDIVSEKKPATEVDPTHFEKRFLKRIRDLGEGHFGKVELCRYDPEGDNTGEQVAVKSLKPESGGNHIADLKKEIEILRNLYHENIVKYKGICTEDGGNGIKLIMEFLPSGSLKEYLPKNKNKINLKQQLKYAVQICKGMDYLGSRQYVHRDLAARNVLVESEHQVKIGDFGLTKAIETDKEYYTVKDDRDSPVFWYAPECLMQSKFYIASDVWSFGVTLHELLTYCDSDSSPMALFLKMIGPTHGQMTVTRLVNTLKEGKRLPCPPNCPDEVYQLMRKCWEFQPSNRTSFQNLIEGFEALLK
Sequence of Serine/threonine-protein kinase 10 (Homo sapiens) (O94804 whole entry, looked up): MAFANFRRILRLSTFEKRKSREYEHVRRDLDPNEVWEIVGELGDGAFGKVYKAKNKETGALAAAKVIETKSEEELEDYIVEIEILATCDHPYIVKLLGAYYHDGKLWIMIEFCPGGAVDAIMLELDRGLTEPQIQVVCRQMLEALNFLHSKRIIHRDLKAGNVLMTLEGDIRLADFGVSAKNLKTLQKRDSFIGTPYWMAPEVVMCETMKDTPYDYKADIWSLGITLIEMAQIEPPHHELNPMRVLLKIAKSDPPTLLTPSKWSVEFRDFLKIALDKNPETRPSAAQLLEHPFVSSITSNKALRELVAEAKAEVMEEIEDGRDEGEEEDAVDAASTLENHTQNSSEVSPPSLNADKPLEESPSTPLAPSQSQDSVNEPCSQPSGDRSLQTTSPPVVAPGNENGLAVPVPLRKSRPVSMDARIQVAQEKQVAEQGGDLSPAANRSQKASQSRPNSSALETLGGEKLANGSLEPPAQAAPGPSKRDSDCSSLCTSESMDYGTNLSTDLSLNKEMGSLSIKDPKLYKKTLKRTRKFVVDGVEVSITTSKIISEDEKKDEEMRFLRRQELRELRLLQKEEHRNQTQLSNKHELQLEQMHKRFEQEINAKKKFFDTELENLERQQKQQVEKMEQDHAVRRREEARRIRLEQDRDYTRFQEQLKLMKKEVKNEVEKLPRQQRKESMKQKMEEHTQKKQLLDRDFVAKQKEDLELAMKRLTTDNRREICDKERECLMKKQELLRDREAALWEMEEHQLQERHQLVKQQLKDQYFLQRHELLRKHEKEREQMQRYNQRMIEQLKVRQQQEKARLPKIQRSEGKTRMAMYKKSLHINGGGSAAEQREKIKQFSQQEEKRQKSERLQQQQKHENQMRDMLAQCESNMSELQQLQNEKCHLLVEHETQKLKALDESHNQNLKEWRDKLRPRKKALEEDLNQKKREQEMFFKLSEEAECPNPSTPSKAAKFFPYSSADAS

Activity [1]: 48%
IC50 [3]: 1600 nM
inhibition [4]: 10%
Activity [5]: 44%
Activity [6]: 43%
Activity [8]: 45%
Activity [9]: 35%
Activity [10]: 39%
Activity [11]: 34%
Activity [13]: 28%
Structure (SMILES): COc1ccc(-c2nc(SCc3ccccc3)nc(N3CCOCC3)c2C#N)cc1
CC50 at 48 h [2]: > 10000 nM
inhibition at 48 h, 10 µM [7]: 10%
inhibition at 10 µM [12]: 90%
